Laboratory results taken from ChEMBL document CHEMBL4842338, “System-oriented optimization of multi-target 2,6-diaminopurine derivatives: Easily accessible broad-spectrum antivirals active against flaviviruses, influenza virus and SARS-CoV-2” (Eur J Med Chem, 2021).

Tests used:
[1] = test system: Influenza A virus; assay: Antiviral activity against Influenza A Puerto Rico/8/34/H1N1 infected in human A549 cells assessed as inhibition of viral replication after 24 hrs by hemagglutination assay; assay type: functional, organism-based; conditions: A/Puerto Rico/8/1934(H1N1), A549, 24 h
[2] = target: Fyn (Tyrosine-protein kinase Fyn) (Homo sapiens, UniProt P06241); assay: Inhibition of human recombinant N terminal His6 tagged full length Fyn assessed as residual activity at 5 uM using […] as a substrate in the presence of NP-40 incubated for 10 mins by scintillation counting analysis relative to control; conditions: probe […], read-out: Activity
Fyn (Tyrosine-protein kinase Fyn), sequence (P06241 whole entry): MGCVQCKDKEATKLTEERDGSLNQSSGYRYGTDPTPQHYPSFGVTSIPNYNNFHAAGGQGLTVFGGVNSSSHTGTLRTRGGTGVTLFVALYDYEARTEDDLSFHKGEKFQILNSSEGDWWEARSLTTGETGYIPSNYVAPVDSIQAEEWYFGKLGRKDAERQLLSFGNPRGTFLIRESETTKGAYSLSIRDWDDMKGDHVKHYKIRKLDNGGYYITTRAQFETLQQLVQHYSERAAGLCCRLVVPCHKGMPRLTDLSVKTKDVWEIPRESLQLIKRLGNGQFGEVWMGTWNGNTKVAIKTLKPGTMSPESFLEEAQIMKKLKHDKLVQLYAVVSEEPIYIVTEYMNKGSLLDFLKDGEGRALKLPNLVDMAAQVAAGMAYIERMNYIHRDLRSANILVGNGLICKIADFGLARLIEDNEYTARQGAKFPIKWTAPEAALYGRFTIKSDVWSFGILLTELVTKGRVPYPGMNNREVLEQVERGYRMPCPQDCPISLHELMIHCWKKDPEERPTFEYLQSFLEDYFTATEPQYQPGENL
Procedure, shortened: (§1)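 Compounds at fixed 5 μM; 10–50 ng kinase, substrate and NP-40/BSA per supplementary table, 10 μL at 30 °C for 10 min in low-binding tubes. Reactions spotted on filter, dried, scintillation counted. Mean ± SD of two independent experiments.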

[3] = target: Abl (Tyrosine-protein kinase ABL1) (Homo sapiens, UniProt P00519); assay: Inhibition of human recombinant N terminal His6 tagged Abl (27 to end residue) assessed as residual activity at 5 uM using KKGEAIYAADFA-NH2 as a substrate in the presence of NP-40 incubated for 10 mins by scintillation counting analysis relative to control; conditions: probe KKGEAIYAADFA-NH2, read-out: Activity; procedure, shortened: as §1
Abl (Tyrosine-protein kinase ABL1), sequence (P00519 whole entry): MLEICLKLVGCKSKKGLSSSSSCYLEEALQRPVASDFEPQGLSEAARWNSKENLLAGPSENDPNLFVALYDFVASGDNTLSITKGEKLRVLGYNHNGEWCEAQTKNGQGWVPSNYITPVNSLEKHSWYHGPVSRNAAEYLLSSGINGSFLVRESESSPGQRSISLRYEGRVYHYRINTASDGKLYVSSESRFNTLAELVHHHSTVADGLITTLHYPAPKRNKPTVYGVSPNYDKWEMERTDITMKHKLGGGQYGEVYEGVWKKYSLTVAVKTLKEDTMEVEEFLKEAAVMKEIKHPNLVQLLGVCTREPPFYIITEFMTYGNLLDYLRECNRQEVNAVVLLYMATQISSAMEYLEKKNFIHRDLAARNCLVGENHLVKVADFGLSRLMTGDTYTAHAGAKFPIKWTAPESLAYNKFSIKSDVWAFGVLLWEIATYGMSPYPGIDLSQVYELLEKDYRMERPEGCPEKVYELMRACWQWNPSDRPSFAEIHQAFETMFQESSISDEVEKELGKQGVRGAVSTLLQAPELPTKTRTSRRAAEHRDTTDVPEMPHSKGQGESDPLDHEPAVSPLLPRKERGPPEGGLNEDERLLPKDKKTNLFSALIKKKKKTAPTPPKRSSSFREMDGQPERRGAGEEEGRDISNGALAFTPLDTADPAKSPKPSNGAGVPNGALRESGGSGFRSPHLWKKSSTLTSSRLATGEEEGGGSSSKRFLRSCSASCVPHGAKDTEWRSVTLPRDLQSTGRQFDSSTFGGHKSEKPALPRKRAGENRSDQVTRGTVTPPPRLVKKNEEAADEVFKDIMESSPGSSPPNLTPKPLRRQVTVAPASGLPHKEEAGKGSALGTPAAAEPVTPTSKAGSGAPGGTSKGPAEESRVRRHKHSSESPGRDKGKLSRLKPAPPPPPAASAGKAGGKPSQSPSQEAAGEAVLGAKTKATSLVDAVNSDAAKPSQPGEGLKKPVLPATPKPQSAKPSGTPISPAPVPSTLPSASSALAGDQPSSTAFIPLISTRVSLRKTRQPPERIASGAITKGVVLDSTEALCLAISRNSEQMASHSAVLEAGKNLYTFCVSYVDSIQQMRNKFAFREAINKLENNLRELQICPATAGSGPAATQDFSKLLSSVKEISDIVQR

[4] = Selectivity index, ratio of CC50 for human A549 cells to IC50 for Influenza A Puerto Rico/8/34/H1N1 infected in human A549 cells; assay type: toxicity, cell-based; conditions: read-out: Selectivity Index
Procedure, shortened: (§2)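 MDCK or A549 cells (2.5 × 10⁵/well) infected with A/Puerto Rico/8/34 H1N1 for 1 h at 37 °C, then washed. Compound (0.5–20 μM) added in 2% FBS medium for 24 h, with DMSO final ≤0.2%. Virus in supernatants read by hemagglutination. CC₅₀ by MTT (2 × 10⁴ cells/well, same concentrations, 24 h, absorbance 570 nm). SI = CC₅₀/IC₅₀.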

[5] = Inhibition of full length ZIKV NS5-MTase domain using 7MeGpppAC4 as a substrate incubated for 30 mins by filter binding assay; design: species or system Zika virus
[6] = Selectivity index, ratio of CC50 for MDCK cells to IC50 for Influenza A Puerto Rico/8/34/H1N1 infected in MDCK cells; assay type: toxicity, cell-based; conditions: dog, read-out: Selectivity Index; procedure, shortened: as §2
[7] = target: CDK9/cyclin T1 (Homo sapiens, UniProt P50750); assay: Inhibition of human full length CDK9/ His-tagged cT1 assessed as residual activity at 5 uM using CDKtide as a substrate in the presence of BSA incubated for 10 mins by scintillation counting analysis relative to control; assay type: protein-complex assay; conditions: full length CDK9/His-tagged cyclin T1 complex, probe CDKtide, read-out: Activity; procedure, shortened: as §1
CDK9/cyclin T1, sequence (O60563 whole entry): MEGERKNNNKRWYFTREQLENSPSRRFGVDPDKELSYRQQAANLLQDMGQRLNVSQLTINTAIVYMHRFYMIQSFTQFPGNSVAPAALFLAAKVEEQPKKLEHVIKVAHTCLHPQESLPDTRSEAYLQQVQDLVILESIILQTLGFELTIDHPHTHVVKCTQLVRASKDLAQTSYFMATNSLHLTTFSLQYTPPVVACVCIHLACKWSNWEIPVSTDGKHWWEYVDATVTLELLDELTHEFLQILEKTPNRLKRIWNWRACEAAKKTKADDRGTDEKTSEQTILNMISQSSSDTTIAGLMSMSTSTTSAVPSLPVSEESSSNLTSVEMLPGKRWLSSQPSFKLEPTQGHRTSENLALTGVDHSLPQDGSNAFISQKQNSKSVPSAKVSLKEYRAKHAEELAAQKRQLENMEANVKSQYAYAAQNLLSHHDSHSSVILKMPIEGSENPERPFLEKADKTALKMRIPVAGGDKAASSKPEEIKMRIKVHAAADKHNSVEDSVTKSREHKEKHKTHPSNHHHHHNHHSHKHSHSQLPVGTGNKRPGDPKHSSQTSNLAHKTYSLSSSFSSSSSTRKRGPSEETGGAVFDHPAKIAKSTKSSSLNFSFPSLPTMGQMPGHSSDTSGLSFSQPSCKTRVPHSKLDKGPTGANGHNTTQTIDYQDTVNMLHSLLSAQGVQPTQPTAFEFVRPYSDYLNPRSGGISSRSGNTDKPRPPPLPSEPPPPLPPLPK
CDK9/cyclin T1, sequence (P50750 whole entry): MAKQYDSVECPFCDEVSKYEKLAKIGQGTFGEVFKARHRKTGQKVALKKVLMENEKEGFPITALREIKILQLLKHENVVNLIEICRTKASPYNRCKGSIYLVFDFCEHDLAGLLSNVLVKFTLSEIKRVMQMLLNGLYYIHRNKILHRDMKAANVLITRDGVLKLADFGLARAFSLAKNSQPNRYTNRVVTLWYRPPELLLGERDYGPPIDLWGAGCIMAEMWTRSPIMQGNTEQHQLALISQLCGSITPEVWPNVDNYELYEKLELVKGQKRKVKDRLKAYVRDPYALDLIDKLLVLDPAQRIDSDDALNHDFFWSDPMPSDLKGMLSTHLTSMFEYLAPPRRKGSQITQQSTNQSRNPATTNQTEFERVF

[8] = Inhibition of full length ZIKA virus NS5 RNA dependent RNA polymerase incubated for 10 mins by picogreen staining based fluorescent analysis (Rvb= 1+/-0.2 uM)
[9] = Inhibition of Dengue virus 2 […] RNA dependent RNA polymerase incubated for 10 mins by picogreen staining based fluorescent analysis (Rvb= 0.27+/-0.03 uM); design: species or system dengue virus type 2
[10] = Selectivity index, ratio of CC50 for human Huh-7 cells to IC50 for Zika virus H/PF/2013 infected in pre-seeded Huh-7 cells assessed as inhibition of viral replication incubated for 72 hrs by immunodetection based secondary yield reduction assay; assay type: toxicity, cell-based; conditions: read-out: Selectivity Index
[11] = test system: MDCK; assay: Cytotoxicity against MDCK cells assessed as reduction in cell viability measured after 24 hrs by MTT assay; assay type: cell-based, Canis lupus familiaris; conditions: dog, mdck, 24 h
[12] = target: PIK3CA (Phosphatidylinositol 4,5-bisphosphate 3-kinase catalytic subunit alpha isoform) (Homo sapiens, UniProt P42336); assay: Inhibition of human full length PIK3CA assessed as residual activity at 5 uM using PI:PS (1:3) as a substrate incubated for 10 mins by scintillation counting analysis relative to control; conditions: full length PIK3CA enzyme, probe PI:PS (1:3), read-out: Activity
PIK3CA (Phosphatidylinositol 4,5-bisphosphate 3-kinase catalytic subunit alpha isoform), sequence (P42336 whole entry, canonical isoform): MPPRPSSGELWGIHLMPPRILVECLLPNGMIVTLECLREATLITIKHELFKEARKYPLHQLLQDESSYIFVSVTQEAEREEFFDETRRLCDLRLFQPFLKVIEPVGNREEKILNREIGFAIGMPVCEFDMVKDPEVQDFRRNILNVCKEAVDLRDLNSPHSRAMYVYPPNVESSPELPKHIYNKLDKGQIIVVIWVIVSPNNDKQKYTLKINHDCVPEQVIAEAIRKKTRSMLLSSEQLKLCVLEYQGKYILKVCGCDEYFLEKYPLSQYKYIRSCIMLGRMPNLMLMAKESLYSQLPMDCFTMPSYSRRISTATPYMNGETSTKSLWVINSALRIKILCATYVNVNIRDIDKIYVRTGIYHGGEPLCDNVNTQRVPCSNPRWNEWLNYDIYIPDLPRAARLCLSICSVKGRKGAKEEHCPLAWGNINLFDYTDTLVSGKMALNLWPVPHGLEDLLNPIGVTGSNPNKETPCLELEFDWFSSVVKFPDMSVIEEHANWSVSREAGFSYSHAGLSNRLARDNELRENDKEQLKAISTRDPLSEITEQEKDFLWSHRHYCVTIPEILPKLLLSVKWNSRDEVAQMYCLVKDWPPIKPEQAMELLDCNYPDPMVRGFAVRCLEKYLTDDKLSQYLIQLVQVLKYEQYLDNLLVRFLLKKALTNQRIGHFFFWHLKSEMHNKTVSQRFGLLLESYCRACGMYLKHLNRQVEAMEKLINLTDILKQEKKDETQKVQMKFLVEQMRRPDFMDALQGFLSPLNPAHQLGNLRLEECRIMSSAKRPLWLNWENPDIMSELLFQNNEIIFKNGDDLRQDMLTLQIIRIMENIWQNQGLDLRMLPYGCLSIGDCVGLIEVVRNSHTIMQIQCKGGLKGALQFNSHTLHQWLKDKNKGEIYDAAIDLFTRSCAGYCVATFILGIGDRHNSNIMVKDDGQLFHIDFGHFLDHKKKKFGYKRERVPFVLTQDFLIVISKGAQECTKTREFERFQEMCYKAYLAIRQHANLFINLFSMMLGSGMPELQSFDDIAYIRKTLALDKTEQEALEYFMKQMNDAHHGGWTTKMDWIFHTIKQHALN
Procedure, shortened: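 Radiometric kinase reaction with 10–50 ng enzyme and compound fixed at 5 μM, 10 μL at 30 °C for 10 min. Reactions spotted on filter and counted by scintillation. Residual activity is the mean ± SD of two independent experiments.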

[13] = Selectivity index, ratio of CC50 for human Huh-7 cells to IC50 for Dengue virus serotype 2 New Guinea C infected in pre-seeded Huh-7 cells assessed as inhibition of viral replication incubated for 72 hrs by immunodetection based secondary yield reduction assay; assay type: toxicity, cell-based; conditions: read-out: Selectivity Index
[14] = Inhibition of DENV NS5-MTase domain using GpppA2'OMe-RNA74 as a substrate incubated for 30 mins by filter binding assay; design: species or system dengue virus type 2
Procedure, shortened: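 MTase (1 μM) incubated with increasing inhibitor in 40 mM Tris-HCl pH 7.5, 5 mM DTT, 10 μM AdoMet ([3H]-labelled), 0.5 μM GpppA2′OMe-RNA74 substrate, 30 °C for 30 min; stopped in ice-cold 100 μM AdoHcy; DEAE filter binding, scintillation counting.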

[15] = Inhibition of full length Dengue virus 2 NS5 RNA dependent RNA polymerase incubated for 10 mins by picogreen staining based fluorescent analysis (Rvb= 0.32+/-0.05 uM); design: species or system dengue virus type 2
[16] = Cytotoxicity against human Huh-7 cells assessed as reduction in cell viability by Celltiter-Glo luminescent cell viability assay; assay type: cell-based; conditions: Huh-7 cells
Procedure, shortened: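 Compound-exposed cells assessed by CellTiter-Glo luminescence versus DMSO control; CC50 from dose-response.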

[17] = test system: A549; assay: Cytotoxicity against human A549 cells assessed as reduction in cell viability measured after 24 hrs by MTT assay; assay type: cell-based; conditions: a549, 24 h
[18] = test system: Zika virus; assay: Antiviral activity against Zika virus H/PF/2013 infected in pre-seeded Huh-7 cells assessed as inhibition of viral replication incubated for 72 hrs by immunodetection based secondary yield reduction assay; assay type: functional, organism-based; conditions: H/PF/2013, Huh-7, 72 h
[19] = test system: dengue virus type 2; assay: Antiviral activity against Dengue virus serotype 2 New Guinea C infected in pre-seeded Huh-7 cells assessed as inhibition of viral replication incubated for 72 hrs by immunodetection based secondary yield reduction assay; assay type: functional, organism-based; conditions: Dengue virus, New Guinea C, Huh-7, 72 h; read-out: IC50
[20] = test system: Influenza A virus; assay: Antiviral activity against Influenza A Puerto Rico/8/34/H1N1 infected in MDCK cells assessed as inhibition of viral replication measured in supernatants of infected cells after 24 hrs by hemagglutination assay; assay type: functional, organism-based; conditions: A/Puerto Rico/8/1934(H1N1)
[21] = target: Src (Proto-oncogene tyrosine-protein kinase Src) (Homo sapiens, UniProt P12931); assay: Inhibition of human recombinant N terminal His6 tagged full length Src assessed as residual activity at 5 uM using KVEKIGEGTYGVVYK as a substrate in the presence of NP-40 incubated for 10 mins by scintillation counting analysis relative to control; conditions: probe KVEKIGEGTYGVVYK, read-out: Activity; procedure, shortened: as §1
Src (Proto-oncogene tyrosine-protein kinase Src), sequence (P12931 2-536 limits assumed): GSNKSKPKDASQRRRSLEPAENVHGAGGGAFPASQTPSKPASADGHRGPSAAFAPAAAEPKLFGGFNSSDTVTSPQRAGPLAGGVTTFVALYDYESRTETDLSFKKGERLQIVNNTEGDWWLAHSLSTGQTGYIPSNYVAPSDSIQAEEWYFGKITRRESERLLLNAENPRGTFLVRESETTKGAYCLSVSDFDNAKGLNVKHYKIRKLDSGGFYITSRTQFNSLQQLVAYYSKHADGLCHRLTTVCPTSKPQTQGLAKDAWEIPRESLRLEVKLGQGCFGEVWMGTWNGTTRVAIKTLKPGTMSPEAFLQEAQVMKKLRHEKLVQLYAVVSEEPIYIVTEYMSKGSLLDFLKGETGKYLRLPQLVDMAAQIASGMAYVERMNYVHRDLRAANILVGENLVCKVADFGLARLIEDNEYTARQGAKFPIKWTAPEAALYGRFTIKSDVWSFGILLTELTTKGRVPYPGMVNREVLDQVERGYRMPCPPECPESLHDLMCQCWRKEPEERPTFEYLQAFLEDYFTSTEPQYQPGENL

Fc1cccc(Nc2nc(NCCOc3ccccc3)nc3[nH]cnc23)c1
IC50 [1]: 20.8 µM | activity at 10 min, 5 µM [2]: > 98% | activity at 10 min, 5 µM [3]: 54% | selectivity ratio [4]: 2.8 | IC50 [5]: Not Active | selectivity ratio [6]: 5.5 | activity at 10 min, 5 µM [7]: 87% | IC50 [8]: 18.9 µM | IC50 [9]: 31.2 µM | selectivity ratio at 72 h [10]: 68 | CC50 [11]: 77 µM | activity at 10 min, 5 µM [12]: 69% | selectivity ratio at 72 h [13]: 17 | IC50 [14]: Not Active | IC50 [15]: > 100 µM | CC50 [16]: 200 µM | CC50 [17]: 58 µM | IC50 [18]: 2900 nM | IC50 [19]: 12 µM | IC50 [20]: 14 µM | activity at 10 min, 5 µM [21]: 45%
